Source: PubChem BioAssay
H69AR growth 86K – growth inhibitors of human H69AR lung tumor cells; H69AR lung tumor viability, ATP luminescence, 72 h; hits give low values; viability, % at 10 µM; 85,000 compounds, 6% hits; AID 598;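 active means viability at or below 40%; inactive means viability above 40%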;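 further: multidrug resistant small cell line overexpressing MRP-1 efflux transporter; 100% = mean luminescence of untreated control wells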
Jurkat tox 60K – cytotoxic compounds reducing Jurkat cell viability; Jurkat E6.1 viability, ATP luminescence, 48 h; inhibition, % at 4 µM; 56,000 compounds, 1.2% hits; AID 463;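 active means inhibition above the mean inhibition of all tested compounds plus 3 SD, cut at about 28% in these data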
Lung fibro prol – blocks proliferation of human lung fibroblasts; viability, % at 10 µM; 85,000 compounds, 1.1% hits; LL 47 human lung fibroblast viability, ATP luminescence; hits give low values;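 active means viability at or below 50% in the single dose screen; inactive means viability above 50%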;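 further: compound exposure lasted 72 h before the ATP readout; 100% = median luminescence of untreated cell-only wells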
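Material: Human LL 47 lung fibroblast cells | Input: 1,150 cells/well | Buffer or medium: IMEM plus 15% FBS | Compound dosing: 0.1% DMSO in all compound wells | Times: Overnight cell rest, 72 h compound treatment at 37 °C | Signal: CellTiter-Glo luminescence measuring cellular ATP | Measure: % viability versus median cells-only luminescence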
HUVEC inhibit – human endothelial cell proliferation inhibition; HUVEC proliferation, CellTiter-Glo luminescence, 72 h; hits give low values; viability, % at 10 µM (by protocol); 86,000 compounds, 1.1% hits;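 active means viability at or below 30%; inactive means viability above 30%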;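 further: 100% = median luminescence of DMSO-only cell control wells on each plate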
Active calls of the source: *; . = no result given. Compounds with a hit are over-represented: about 6.6% of the library has one in this group of screens.

SMILES	H69AR growth 86K	Jurkat tox 60K	Lung fibro prol	HUVEC inhibit
CC(=O)c1ccc(NS(=O)(=O)c2cccc(C)c2)cc1	103	.	101	98
CCN(CC)S(=O)(=O)c1cccc(-c2nnc(SCC(=O)c3cc(C)n(C4CC4)c3C)o2)c1	67	7	88	97
COC(=O)C1=C(C(=O)OC)SC2(S1)C(C(=O)OC)=C(C(=O)OC)SC1=C2c2cc(C)ccc2NC1(C)C	67	.	97	99
CCOC(=O)c1cc2sccc2n1CC(=O)Nc1ccc2c(c1)OCCO2	38*	-4	92	94
CC1(C)SC(=S)N(/N=C/c2ccccc2)C1N(O)C(=O)Nc1ccc([N+](=O)[O-])cc1 (centres undefined)	37*	.	86	86
O=C(Nc1cccc(-c2nc3ccccc3[nH]2)c1)c1cccc(NC(=O)c2ccco2)c1	1.2*	1	13*	1.9*
COc1ccc(CCN2C(=O)c3[nH]nc(-c4ccccc4O)c3C2c2ccccc2)cc1OC (centres undefined)	39*	9	90	78
COC(=O)Nc1nc2ccc(C(=O)c3ccccc3)cc2[nH]1	33*	.	50	37
CCOc1ccc2c(c1)C(c1ccccc1)=NNC(c1ccccc1)=N2	95	.	98	89
CCCCn1c(=N)n(CC(O)COc2ccc(C)cc2)c2ccccc21 (centres undefined)	7.4*	13	72	83
COc1ccccc1NC(=O)N(Cc1ccco1)Cc1cc2cc(C)cc(C)c2[nH]c1=O	19*	14	105	61
O=c1cc2c(nn1Cc1ccc(Cl)cc1)-c1ccccc1CC2	107	.	100	110
Cc1cc(Cl)cc(Br)c1OCCCN1C(=O)NC(C)(C)C1=O	85	.	101	83
Cc1ccccc1C(=O)Nc1cccc(NC(=O)Cn2cnc3c(=O)n(C)c(=O)n(C)c32)c1	61	-4	64	54
CC1=Nn2c(nc(-c3ccccc3)c2-c2ccccc2)NC(=O)C1Br (centres undefined)	96	.	111	90
C/C(N)=C(/C#N)C(=O)COC(=O)C1CCC(C(C)(C)C)CC1 (centres undefined)	88	.	78	85
COc1cccc(N2CC(O)=C(c3nc4ccccc4c(=O)[nH]3)C2=N)c1	29*	.	66	62
CCOC(=O)C1CCCN(C(=O)Cn2sc3nc(C)cc(C)c3c2=O)C1 (centres undefined)	1.1*	2	83	93
Nc1ccc(C(=O)Nc2ccco2)cc1	80	.	92	90
COc1nc(-c2ccccc2)ccc1-c1noc(-c2ccccc2)n1	72	-2	102	93
O=C1c2ccccc2C(=O)N1CCC1=CCCCC1	98	.	93	87
CC1CN(S(=O)(=O)c2cccc(C(=O)OCC(=O)c3cccs3)c2)CC(C)O1 (centres undefined)	108	.	98	103
CC1CCC2(CC1)NC(=O)N(CC(=O)c1ccc[nH]1)C2=O (centres undefined)	100	.	98	90
Cc1ccc2cc(C(=O)O)c(C)nc2c1	106	.	101	89
COc1ccccc1S(=O)(=O)Cc1ccc(C(=O)N2CCN(c3ccccc3)CC2)o1	80	-4	95	106
SMILES	H69AR growth 86K	Jurkat tox 60K	Lung fibro prol	HUVEC inhibit
Cc1cc(=O)oc2cc(OCC(=O)N3CC(C)OC(C)C3)ccc12 (centres undefined)	93	.	104	94
CN(C)S(=O)(=O)c1ccc(N2CCN(S(=O)(=O)c3ccc(F)cc3)CC2)c(Cl)c1	62	34*	74	58
Cc1cc(C(N)=O)c2cc(Br)ccc2n1	85	8	101	98
Cc1cc(NC(=O)CSc2nc(-c3cccs3)cc(C(F)(F)F)n2)no1	29*	74*	53	42
O=C(NC1CCCCCC1)C1CCN(S(=O)(=O)c2ccc(F)cc2)CC1	32*	-1	91	106
CCCc1nc(NCC2CCCO2)c2nnn(Cc3ccccc3)c2n1 (centres undefined)	95	.	83	92
CCCCCSc1nc(N2CCOCC2)c2c(c1C#N)CC(C)(C)OC2	33*	.	83	91
CCCCNc1c2c3c(cccc3n(C)c1=O)C(=O)c1ccccc1-2	16*	.	83	52
CC1CCCN(S(=O)(=O)c2ccc(C(=O)Nc3nnc(-c4ccccc4Cl)o3)cc2)C1 (centres undefined)	31*	2	47*	3.9*
Cc1cnn(-c2ccc3nnc(-c4ccc(Cl)cc4)n3n2)c1	88	.	95	108
CCS(=O)(=O)c1ccc(O)c(N2C(=O)C3C4C=CC(C4)C3C2=O)c1 (centres undefined)	88	-6	101	100
CN1CCN(c2nc(-c3ccccc3)c3cc(Cl)ccc3n2)CC1	39*	-4	72	49
CCC(C)c1ccc(-c2cc(C(=O)OCC(=O)Nc3cc(C)on3)c3ccccc3n2)cc1 (centres undefined)	9.5*	.	81	45
CCOc1ccc(N(CC(=O)Nc2ccccc2C)S(=O)(=O)c2c(C)noc2C)cc1	19*	91*	49*	50
CCn1cc(C(=O)NCc2ccc3c(c2)OCO3)c(=O)c2cc(F)c(N3CCN(C)CC3)cc21	21*	8	92	79
O=C(NCC1CCCO1)NC1(C(F)(F)F)Oc2ccccc2O1 (centres undefined)	21*	.	78	71
CCOc1cc2[nH]c(=O)n(CCc3ccc(OC)c(OC)c3)c(=O)c2cc1OCC	36*	-5	96	88
COc1ccc(/C=C\C(=O)CC(O)(c2ccccc2)C(F)(F)F)cc1 (centres undefined)	1.2*	.	88	87
CCCC1OC23CCCCC2C(C#N)(C(=N)O3)C1(C#N)C#N (centres undefined)	22*	.	74	83
Cc1c(C(=O)OCc2ccccc2)[nH]c2c1C(=O)CC(c1ccco1)C2 (centres undefined)	26*	98*	27*	22*
Cc1nn(-c2ccccc2)c2c1C(c1ccc(O)c(O)c1)N1C(=N2)C(Nc2ccccc2)=Nc2ccccc21 (centres undefined)	21*	.	39*	13*
O=C(CS(=O)(=O)Cc1ccccc1)Nc1ccc(Cl)cn1	94	.	102	98
COc1ccc2cc3cc(C(=O)NCCN4CCN(c5ccccc5F)CC4)oc3nc2c1	75	-2	94	53
CCOc1ccc(OCc2ccc(C(=O)OCc3ccccn3)o2)cc1	99	3	101	92
CCOc1cc(N2CCOCC2)c(OCC)cc1NC(=O)c1cc(-c2ccco2)nc2ccccc12	4.0*	.	9.1*	15*
SMILES	H69AR growth 86K	Jurkat tox 60K	Lung fibro prol	HUVEC inhibit
CN1CCN(C2=C(Cl)C(=O)N(c3cccc(Cl)c3)C2=O)CC1	86	2	91	85
C=CCOc1cccc(C2c3c(oc4ccccc4c3=O)C(=O)N2c2ccccn2)c1 (centres undefined)	26*	11	87	63
Cc1noc2ncnc(Sc3ccccc3Cl)c12	2.0*	.	68	18*
CCCNC(=O)CSc1nc(-c2cccs2)cc(C(F)(F)F)n1	88	.	97	100
COc1ccc(OC)c(C2C=C(c3ccc(C)c(C)c3)Nc3nnnn32)c1 (centres undefined)	14*	-1	64	60
Cc1ccc(-n2nc(C)c3c(C)c(CCC(=O)NC(C)c4ccccc4)c(C)nc32)cc1 (centres undefined)	15*	.	73	59
CCOC(=O)c1c(C)[nH]c(C(=O)CN2C(=O)NC(C)(c3ccc(C)cc3)C2=O)c1C (centres undefined)	39*	3	107	97
